pIC50, pKi: −log10 of the molar value.

The nature of test [1]: Ratio of binding affinities for opioid receptors kappa and mu. Summed up: (§1)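 Ratios of Ki values from competition binding. Rat brain membranes were used with 0.5 nM [3H]DAMGO (mu) or [3H][Ile5,6]deltorphin II (delta), 45 min at 35 °C. Guinea pig brain membranes were used with 1 nM [3H]U69,593 (kappa), 30 min at 30 °C. Nonspecific binding was defined with 10 µM naloxone.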

Test [2] is described as follows: Relative agonistic activity against opioid receptor delta in mouse vas deferens and opioid receptor mu in guinea pig ileum. In kind it is functional.
The species named for test [3] is Mus musculus. Nature of the test: Ratios of colonic bead expulsion to that of antinociceptive potencie by hotplate test in mice. It counts as functional.
Test [4] has as its system Mus musculus. Nature of the test: Gastrointestinal (GI) motility was assessed by colonic bead expulsion after subcutaneous administration in mice. It counts as functional. The conditions noted are these: sc.
Test [5] addresses Mu-type opioid receptor (Cavia porcellus, UniProt P97266). Nature of the test: In vitro agonistic activity against opioid receptor mu of guinea pig ileum. It counts as functional, tissue-based. A digest of the protocol:
(§2)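 Field stimulation with supramaximal-voltage bipolar rectangular pulses of male guinea-pig ileum myenteric plexus longitudinal muscle and of mouse vas deferens. Inhibition of the electrically evoked twitch; IC50 values as mean ± SEM.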

The target of test [6] is Delta-type opioid receptor (Rattus norvegicus, UniProt P33533). Nature of the test: Inhibition of [3H][Ile5,6]deltorphin II binding to opioid receptor delta from rat brain membranes. It counts as cell membranes, Membrane. A digest of the protocol:
(§3)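 Sprague-Dawley rat brain membranes (0.3-0.5 mg protein) in 50 mM Tris-HCl incubated with 0.5 nM [3H]DAMGO or [3H][Ile5,6]deltorphin II, 45 min at 35 °C. GF/C filtration, ice-cold Tris-HCl washes; nonspecific binding with 10 µM naloxone. Duplicates, 3-4 independent experiments; Ki as mean ± SEM.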

In test [7] the target is Opioid receptors; mu & delta (Rattus norvegicus) (UniProt P33533+P33535). Nature of the test: Ratio of binding affinities for opioid receptors delta and mu. In kind it is protein assay. A digest of the protocol: as §1
In test [8] the test system is Mus musculus. Nature of the test: Antinociceptive potencie was assessed after subcutaneous administration of compound by hotplate test (HP) in mice. In kind it is functional. Summed up:
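Male CD-1 mice (20-25 g), compound in sterile Ringer's solution given sc, 10 animals per dose. Paw licking or jumping on 55 °C hot-plate; pre-drug control latency (non-responders within 3 s excluded), 12 s cutoff.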

For test [9], the target named is Delta-type opioid receptor (Mus musculus, UniProt P32300). Nature of the test: In vitro agonistic activity against opioid receptor delta of mouse vas deferens. It counts as functional, tissue-based. Summed up: as §2
Test [10] deals with Mu-type opioid receptor (Rattus norvegicus, UniProt P33535). Nature of the test: Inhibition of [3H]DAMGO binding to opioid receptor mu from rat brain membranes. It counts as cell membranes, Membrane. A digest of the protocol:
as §3

The target in test [11] is Kappa-type opioid receptor (Cavia porcellus, UniProt P41144). Nature of the test: Inhibition of [3H]U-69593 binding to opioid receptor kappa from guinea pig brain membranes.
Kappa-type opioid receptor, sequence (P41144 whole entry): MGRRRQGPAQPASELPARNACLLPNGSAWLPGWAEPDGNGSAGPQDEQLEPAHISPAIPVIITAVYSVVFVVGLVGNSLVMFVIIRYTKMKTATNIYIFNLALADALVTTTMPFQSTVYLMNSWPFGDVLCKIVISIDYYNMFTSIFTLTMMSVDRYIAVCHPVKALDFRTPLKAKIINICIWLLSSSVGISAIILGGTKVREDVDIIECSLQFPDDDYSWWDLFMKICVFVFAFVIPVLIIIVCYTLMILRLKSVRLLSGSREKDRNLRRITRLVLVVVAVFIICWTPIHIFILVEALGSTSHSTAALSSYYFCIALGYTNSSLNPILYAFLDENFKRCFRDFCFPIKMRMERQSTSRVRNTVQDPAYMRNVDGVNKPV

Mu-type opioid receptor (Cavia porcellus, UniProt P97266), sequence (P97266 whole entry): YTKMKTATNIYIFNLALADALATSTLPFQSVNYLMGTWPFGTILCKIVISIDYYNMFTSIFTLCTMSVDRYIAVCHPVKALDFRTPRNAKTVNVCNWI
Delta-type opioid receptor (Mus musculus, UniProt P32300), sequence (P32300 whole entry): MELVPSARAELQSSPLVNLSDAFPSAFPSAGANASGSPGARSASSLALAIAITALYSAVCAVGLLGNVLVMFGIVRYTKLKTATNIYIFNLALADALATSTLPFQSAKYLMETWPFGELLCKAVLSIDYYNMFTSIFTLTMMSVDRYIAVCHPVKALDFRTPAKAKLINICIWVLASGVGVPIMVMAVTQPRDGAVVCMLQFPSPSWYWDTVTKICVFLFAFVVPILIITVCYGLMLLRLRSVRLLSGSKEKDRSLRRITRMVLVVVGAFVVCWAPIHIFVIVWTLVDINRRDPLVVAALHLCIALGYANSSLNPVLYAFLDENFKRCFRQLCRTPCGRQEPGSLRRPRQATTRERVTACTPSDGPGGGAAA
Delta-type opioid receptor (Rattus norvegicus, UniProt P33533), sequence (P33533 whole entry): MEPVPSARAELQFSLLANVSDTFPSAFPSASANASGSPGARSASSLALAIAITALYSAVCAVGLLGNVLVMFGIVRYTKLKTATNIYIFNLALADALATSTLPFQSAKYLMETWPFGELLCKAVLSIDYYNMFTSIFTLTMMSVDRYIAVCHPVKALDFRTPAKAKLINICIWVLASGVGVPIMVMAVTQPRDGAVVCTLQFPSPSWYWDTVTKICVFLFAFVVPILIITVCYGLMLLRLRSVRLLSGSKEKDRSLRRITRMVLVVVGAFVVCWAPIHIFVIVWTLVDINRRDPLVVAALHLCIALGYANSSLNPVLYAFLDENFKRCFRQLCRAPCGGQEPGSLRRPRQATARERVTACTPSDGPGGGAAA
Opioid receptors; mu & delta (Rattus norvegicus), sequence (P33533 whole entry, looked up): as the sequence (P33533 whole entry) above
Opioid receptors; mu & delta (Rattus norvegicus), sequence (P33535 whole entry, looked up): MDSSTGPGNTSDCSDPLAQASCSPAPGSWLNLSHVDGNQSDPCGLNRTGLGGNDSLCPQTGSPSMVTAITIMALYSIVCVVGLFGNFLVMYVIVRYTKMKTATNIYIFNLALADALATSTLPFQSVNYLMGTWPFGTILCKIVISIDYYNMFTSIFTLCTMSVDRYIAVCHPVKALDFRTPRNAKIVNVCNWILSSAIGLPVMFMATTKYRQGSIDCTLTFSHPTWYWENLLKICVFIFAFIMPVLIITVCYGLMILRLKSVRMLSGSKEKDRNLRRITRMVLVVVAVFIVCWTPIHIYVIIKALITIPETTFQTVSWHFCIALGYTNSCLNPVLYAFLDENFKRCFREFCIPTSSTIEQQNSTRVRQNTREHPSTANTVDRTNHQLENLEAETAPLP
Mu-type opioid receptor (Rattus norvegicus, UniProt P33535), sequence (P33535 whole entry): as the sequence (P33535 whole entry, looked up) above

For the compound `CN1CC[C@]23c4c5ccc(O)c4O[C@H]2C(=O)CC[C@@]3(OCc2cccc3ccccc23)[C@H]1C5`, the Selectivity worked out at 5.1 in test [1] and 16 in test [7]. Moreover, the Ratio in test [2] is recorded as 0.9; in the test filed under Mus musculus [3] it was 0.8. The compound also gave an ED50 with Mus musculus [4] of 0.0118 µmol/kg. Besides, the pIC50 at Mu-type opioid receptor [5] is 9.05; in [9], 9.10. Besides, the pKi in test [6] is 8.53; at Mu-type opioid receptor [10] it was 9.74; in [11], 9.04. The same compound returned an AD50 in the test with Mus musculus [8] of 14.4 nmol/kg.
Take `CN1CC[C@]23c4c5ccc(O)c4O[C@H]2C(=O)CC[C@@]3(OCc2ccccc2)[C@H]1C5`: the Selectivity was 10 in [1] and 18 in test [7]. For the same compound, the Ratio was determined as 1.7 in test [2] and 2.8 in the test filed under Mus musculus [3]. In the test on Mus musculus [4], this compound returned an ED50 of 0.027 µmol/kg. Moreover, the pIC50 at Mu-type opioid receptor [5] is 9.05; in [9], 8.82. In addition, the pKi in test [6] is 8.67; on Mu-type opioid receptor [10], 9.92; in [11], 8.93. In addition, the AD50 in the test on Mus musculus [8] is 9.6 nmol/kg.
Turning to `CCO[C@@]12CCC(=O)[C@]3(C)Oc4c(O)ccc5c4[C@@]31CCN(CCc1ccccc1)[C@@H]2C5`, the Selectivity in test [1] came out at 520; in [7] it was 20. The Ratio is on record as 5.1 in [2] and 1.1 in the test listed under Mus musculus [3]. Also, the ED50 with Mus musculus [4] worked out at 0.121 µmol/kg. In addition, the pIC50 is 8.72 at Mu-type opioid receptor [5] and 8.01 in [9]. The pKi in test [6] is 8.50; at Mu-type opioid receptor [10] it was 9.80; in [11] it was 7.08. Further, the AD50 in the test with Mus musculus [8] came out at 109 nmol/kg.
As to `CN1CC[C@]23c4c5ccc(O)c4O[C@H]2C(=O)CC[C@@]3(OCc2c(Cl)cccc2Cl)[C@H]1C5`, the Selectivity in test [1] stood at 3.2; in test [7] it was 15. Besides, the Ratio is 0.2 in test [2] and 1.5 in the test filed under Mus musculus [3]. The same compound yielded an ED50 in the test on Mus musculus [4] of 2.49 µmol/kg. Further, the pIC50 at Mu-type opioid receptor [5] was 6.00; in [9] it was 6.68. In addition, the pKi in [6] was 6.82; on Mu-type opioid receptor [10], 7.99; in test [11] it was 7.48. Further, the AD50 with Mus musculus [8] is reported as 1640 nmol/kg.
Take `C=CCO[C@@]12CCC(=O)[C@@H]3Oc4c(O)ccc5c4[C@@]31CCN(C)[C@@H]2C5`: the Selectivity in [1] was found to be 55; in test [7], 59. Further, the Ratio in test [2] is 3.6; in the test listed under Mus musculus [3], 1.1. In the test with Mus musculus [4], the ED50 was 0.037 µmol/kg. In addition, the pIC50 was 7.75 at Mu-type opioid receptor [5] and 7.20 in test [9]. Also, the pKi was 7.44 in test [6], 9.21 at Mu-type opioid receptor [10] and 7.47 in [11]. Further, the AD50 in the test with Mus musculus [8] stood at 35 nmol/kg.
For the compound `CO[C@@]12CCC(=O)[C@@H]3Oc4c(O)ccc5c4[C@@]31CCN(C)[C@@H]2C5`, the 50% effect level in the test on Mus musculus [4] (ED50) was put at a dose of 0.022 µmol/kg. Also, the pIC50 at Mu-type opioid receptor [5] is 8.70; in test [9], 7.52. The compound further gave a pKi in [6] of 8.32. Also, the AD50 with Mus musculus [8] came to 53 nmol/kg.
In the test with Mus musculus [4], `CN1CC[C@]23c4c5ccc(O)c4O[C@H]2[C@@H](O)C=C[C@H]3[C@H]1C5` [MORPHINE] yielded an ED50 of 7.62 µmol/kg. This compound showed an AD50 in the test with Mus musculus [8] of 6690 nmol/kg.
Regarding `CN1CC[C@]23c4c5ccc(O)c4O[C@@]2(C)C(=O)CC[C@@]3(OCc2ccccc2)[C@H]1C5`, the Selectivity in test [1] worked out at 14; in [7] it was 20. Further, the Ratio in test [2] stood at 4.6; in the test filed under Mus musculus [3] it was 1.1. Moreover, it took a dose of 0.074 µmol/kg to reach the 50% effect level in the test with Mus musculus [4] (ED50). The pIC50 at Mu-type opioid receptor [5] was 9.30; in [9] it was 8.64. Besides, the figures for the pKi (in test [6]; on Mu-type opioid receptor [10]; in test [11]) were 8.44, 9.74 and 8.61, respectively. Also, in the test with Mus musculus [8], the AD50 was 65 nmol/kg.
As to `CO[C@@]12CCC(=O)[C@]3(C)Oc4c(O)ccc5c4[C@@]31CCN(C)[C@@H]2C5`, the Selectivity in [1] amounted to 168; in [7], 89. Moreover, in [2], the Ratio is 4. The results for the pIC50 (at Mu-type opioid receptor [5]; in [9]) were 8.21 and 7.61, respectively. The pKi in [6] was 7.88; on Mu-type opioid receptor [10], 9.82; in [11], 7.60. Besides, the AD50 with Mus musculus [8] stood at 280 nmol/kg.

For orientation: ED50 means the dose at which the effect has come halfway, by size or by number of responders. A lower ED50 goes with an effect at a small dose. The term pIC50 denotes the IC50 on a negative log10 scale, so that one unit is a factor of ten. In general, pKi refers to −log10 of the Ki, conventionally taken in molar units. Lower therefore signals a high Ki.

The values above are taken from ChEMBL document CHEMBL1144424, “Synthesis and biological evaluation of 14-alkoxymorphinans. 22.(1) Influence of the 14-alkoxy group and the substitution in position 5 in 14-alkoxymorphinan-6-ones on in vitro and in vivo activities” (J Med Chem, 2005).
